Measurements taken from PMC2774623 (Biochemistry, 2008).

Molecular target: CK2α catalytic subunit
Assay: SPR
Assay type: binding, human
Conditions: for kd (s^−1) × 10^−3: SPR BIAcoreX, CK2α coupled to CM5 chip, 25 °C, HBS pH 7.4, Langmuir 1:1 model; for association constant ka (as printed in text): SPR, binding to CK2α, unit not given
Procedure, shortened: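 Recombinant human CK2α, expressed in E. coli, amine-coupled to a CM5 chip (1600 RU). Mouse NBD1 analyte, wild type or ΔF508, at 15 μM, flowed at 10 μL/min, 25 °C, in HBS (10 mM Hepes pH 7.4, 150 mM NaCl, 3 mM EDTA, 0.005% P20). Blank-surface response subtracted; rate constants fitted to a 1:1 binding model.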

| kd (s^−1) × 10^−3 [s^−1 × 10^−3] | association constant ka (as printed in text) | Molecule |
| --- | --- | --- |
| 0.335 | 0.135 × 10^3 | NBD1 wt: purified wild-type recombinant murine NBD1 of CFTR (spanning sequence 389−673) (protein) TTGIIMENVTAFWEEGFGELLEKVQQSNGDRKHSSDENNVSFSHLCLVGNPVLKNINLNIEKGEMLAITGSTGSGKTSLLMLILGELEASEGIIKHSGRVSFCSQFSWIMPGTIKENIIFGVSYDEYRYKSVVKACQLQQDITKFAEQDNTVLGEGGVTLSGGQRARISLARAVYKDADLYLLDSPFGYLDVFTEEQVFESCVCKLMANKTRILVTSKMEHLRKADKILILHQGSSYFYGTFSELQSLRPDFSSKLMGYDTFDQFTEERRSSILTETLRRFSVDD |
| 0.0877 | 0.96 × 10^3 | NBD1 ΔF508: purified ΔF508 mutated recombinant murine NBD1 of CFTR (spanning sequence 389−673) (protein) TTGIIMENVTAFWEEGFGELLEKVQQSNGDRKHSSDENNVSFSHLCLVGNPVLKNINLNIEKGEMLAITGSTGSGKTSLLMLILGELEASEGIIKHSGRVSFCSQFSWIMPGTIKENIIGVSYDEYRYKSVVKACQLQQDITKFAEQDNTVLGEGGVTLSGGQRARISLARAVYKDADLYLLDSPFGYLDVFTEEQVFESCVCKLMANKTRILVTSKMEHLRKADKILILHQGSSYFYGTFSELQSLRPDFSSKLMGYDTFDQFTEERRSSILTETLRRFSVDD |
